{
  "source": "ChEMBL document CHEMBL3739336",
  "about": "“Identification of dual PPARα/γ agonists and their effects on lipid metabolism” (Bioorg Med Chem, 2015)",
  "key": {"[1]": {"target": "Peroxisome proliferator-activated receptor (Homo sapiens) (UniProt P37231+Q07869+Q03181)", "sequence (P37231 whole entry, looked up, one chain of several)": "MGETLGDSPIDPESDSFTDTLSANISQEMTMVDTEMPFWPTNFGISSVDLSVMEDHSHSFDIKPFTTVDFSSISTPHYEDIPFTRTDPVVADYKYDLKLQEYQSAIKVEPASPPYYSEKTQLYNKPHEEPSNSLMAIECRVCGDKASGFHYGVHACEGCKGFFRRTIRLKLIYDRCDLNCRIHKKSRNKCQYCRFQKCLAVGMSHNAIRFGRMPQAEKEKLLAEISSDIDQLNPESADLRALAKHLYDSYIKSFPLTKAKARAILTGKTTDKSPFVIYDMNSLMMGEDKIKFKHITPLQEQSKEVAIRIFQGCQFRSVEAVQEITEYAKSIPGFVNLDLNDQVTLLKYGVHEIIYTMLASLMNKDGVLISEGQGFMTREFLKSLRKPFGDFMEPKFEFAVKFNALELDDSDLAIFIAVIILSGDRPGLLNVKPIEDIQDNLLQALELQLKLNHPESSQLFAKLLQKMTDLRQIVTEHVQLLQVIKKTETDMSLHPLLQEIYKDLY", "sequence (Q03181 whole entry, looked up, one chain of several)": "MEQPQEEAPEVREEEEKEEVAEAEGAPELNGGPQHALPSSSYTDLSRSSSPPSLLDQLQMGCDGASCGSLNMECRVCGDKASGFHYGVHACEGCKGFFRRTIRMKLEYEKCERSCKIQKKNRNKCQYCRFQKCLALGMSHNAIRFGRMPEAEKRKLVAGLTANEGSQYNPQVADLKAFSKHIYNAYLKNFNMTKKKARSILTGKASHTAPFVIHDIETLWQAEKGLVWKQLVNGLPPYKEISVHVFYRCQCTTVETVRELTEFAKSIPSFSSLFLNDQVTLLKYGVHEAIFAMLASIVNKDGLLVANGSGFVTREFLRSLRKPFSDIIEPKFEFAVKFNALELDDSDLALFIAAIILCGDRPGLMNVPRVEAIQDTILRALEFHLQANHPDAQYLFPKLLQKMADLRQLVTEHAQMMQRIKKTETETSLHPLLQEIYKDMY", "experiment": "Agonist activity at PPAR in human THP1 cells assessed as induction of ABCG1 expression at 20 uM after 24 hrs by Western blot analysis relative to control", "type": "cell-based", "details": "THP-1"}, "[2]": {"target": "T1, Peroxisome proliferator-activated receptor alpha (Homo sapiens) (UniProt Q07869)", "T1 sequence (whole entry)": "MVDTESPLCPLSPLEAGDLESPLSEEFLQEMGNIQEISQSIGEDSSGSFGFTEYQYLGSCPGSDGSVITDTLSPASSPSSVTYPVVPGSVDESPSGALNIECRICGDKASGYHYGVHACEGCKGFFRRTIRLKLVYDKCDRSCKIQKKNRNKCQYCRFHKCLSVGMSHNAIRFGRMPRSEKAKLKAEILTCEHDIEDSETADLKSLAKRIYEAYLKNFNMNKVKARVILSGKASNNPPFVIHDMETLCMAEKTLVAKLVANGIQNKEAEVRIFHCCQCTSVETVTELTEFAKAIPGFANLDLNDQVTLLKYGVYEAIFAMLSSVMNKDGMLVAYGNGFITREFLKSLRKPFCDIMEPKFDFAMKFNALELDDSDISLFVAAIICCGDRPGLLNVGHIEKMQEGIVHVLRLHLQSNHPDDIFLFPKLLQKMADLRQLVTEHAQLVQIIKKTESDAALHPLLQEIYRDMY", "experiment": "Agonist activity at PPARalpha in human HuH7 cells assessed as increase of CPT1alpha expression at 20 uM by Western blotting relative to control", "type": "cell-based", "details": "Huh-7", "in_short": "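HuH7 hepatoma cells (DMEM/F-12, 10% FCS) incubated overnight ± 20 μM. Whole-cell lysates run on 12% SDS-PAGE and immunoblotted for CPT1α with HRP secondary and ECL. Band intensity normalised to actin; mean ± SEM, n = 3.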"}, "[3]": {"target": "T1, Peroxisome proliferator-activated receptor alpha (Homo sapiens)", "experiment": "Agonist activity at PPARalpha in human HuH7 cells assessed as increase of fatty acid oxidation by measuring CO2 production using […] at 20 uM after 18 hrs by scintillation counting", "type": "cell-based", "details": "Huh-7"}, "[4]": {"target": "T2, Peroxisome proliferator-activated receptor gamma (Mus musculus) (UniProt P37238)", "T2 sequence (whole entry)": "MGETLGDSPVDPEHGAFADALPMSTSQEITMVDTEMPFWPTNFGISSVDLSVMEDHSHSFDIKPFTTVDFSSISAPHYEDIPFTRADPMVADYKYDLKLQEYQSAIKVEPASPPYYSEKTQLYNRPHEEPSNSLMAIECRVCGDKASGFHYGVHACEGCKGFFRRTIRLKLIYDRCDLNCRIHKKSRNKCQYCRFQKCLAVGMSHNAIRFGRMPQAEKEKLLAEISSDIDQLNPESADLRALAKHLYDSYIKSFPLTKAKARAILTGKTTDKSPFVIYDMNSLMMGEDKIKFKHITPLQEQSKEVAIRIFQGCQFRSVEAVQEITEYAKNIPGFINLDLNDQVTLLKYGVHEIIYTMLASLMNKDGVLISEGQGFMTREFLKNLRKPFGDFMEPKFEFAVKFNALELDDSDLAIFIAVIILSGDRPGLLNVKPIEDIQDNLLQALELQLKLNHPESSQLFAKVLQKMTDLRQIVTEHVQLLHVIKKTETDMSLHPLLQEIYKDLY", "experiment": "Agonist activity at PPARgamma in mouse 3T3-L1 cells assessed as increase of triacylglycerol accumulation at 20 uM after 18 hrs by ORO staining", "type": "cell-based", "in_short": "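Differentiated 3T3-L1 adipocytes on coverslips, treated for 18 h (overnight) with 20 μM or 25 μM. Cells fixed in 4% PFA, rinsed in 60% isopropanol, stained 10 min with Oil Red O (0.5% stock diluted 6/4 in water), then imaged by microscopy for neutral lipid.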"}, "[5]": {"experiment": "in vitro", "details": "human, HEK293 cells"}},
  "note": "Calls of active or inactive are those of the source. No cut-off for these calls is given here.",
  "data": [
    {"smiles": "CCOc1ccc2c(=O)c(-c3ccccc3)coc2c1C", "values": [
      {"measurement": "Activity", "setting": "[1]", "result": "inactive"}
    ]},
    {"smiles": "CCN(CC)c1ccc(NC(=O)c2ccccc2OCC(=O)N2CCc3ccccc32)cc1", "values": [
      {"measurement": "fold change (FC)", "setting": "[1]", "result": 3},
      {"measurement": "fold change (FC)", "setting": "[2]", "result": "> 2"},
      {"measurement": "Activity", "setting": "[3]", "result": "Active"},
      {"measurement": "Activity", "setting": "[4]", "result": 20, "unit": "%"}
    ]},
    {"smiles": "Cn1c(Cc2ccccc2)nn(CN2CCC(c3ccccc3)CC2)c1=S", "values": [
      {"measurement": "fold change (FC)", "setting": "[1]", "result": 3}
    ]},
    {"smiles": "Cc1cccc(Nc2cc(Cl)nc(SCC(=O)O)n2)c1C", "note": "[PIRINIXIC ACID]", "values": [
      {"measurement": "inhibition at 100 µM", "setting": "[5]", "result": "< 5", "unit": "%"},
      {"measurement": "Activity", "setting": "[3]", "result": "Active"}
    ]},
    {"smiles": "COc1ccc2c(=O)c(-c3ccccc3)coc2c1C", "values": [
      {"measurement": "Activity", "setting": "[1]", "result": "inactive"}
    ]},
    {"smiles": "CN(CCOc1ccc(CC2SC(=O)NC2=O)cc1)c1ccccn1", "note": "(stereo not given) [ROSIGLITAZONE]", "values": [
      {"measurement": "inhibition at 100 µM", "setting": "[5]", "result": "< 5", "unit": "%"}
    ]}
  ]
}
